# PubChem BioAssay
# Active and inactive are the calls of the source.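 The calls were made as follows, unless noted: active = GFP response above 150% of the DMSO level; inconclusive = fewer than 70 events counted for a yeast strain; inactive = the rest.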
# Tests used:
# [1] = RPL19A-GFP modulators, yeast TOR pathway, confirmation, cell-based, S. cerevisiae, flow cytometry, cherry picks, mother/daughter gates (AID 2270;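 active = GFP response below 50% of the DMSO control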); details: S. cerevisiae RPL19A-GFP strain, 3 h, at 10 µM, stronger effect = lower value, 100 = same GFP as DMSO wells
# [2] = LAP4-GFP expression modulators in yeast, confirmation, cell-based, cherry picks, flow cytometry, mother/daughter gates (AID 2271;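 active = GFP response above 150% of the DMSO control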;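 also: ratio of sample to DMSO plate mean so 100% equals DMSO level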); details: S. cerevisiae LAP4-GFP strain, 3 h, at 10 µM, stronger effect = higher value, 100 means same as DMSO control
# Summary of the method: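 Test system: GFP-fusion yeast strain / Amount: 0.2 OD600 cells / Buffer or medium: SC medium / Dosing: 10 µM single dose / Incubation: compound exposure 3 h at 30 °C, end-over-end rotation / Detection: HT flow cytometry, GFP fluorescence channel / Evaluation: median GFP fluorescence as percent of plate-mean DMSO wells / Control set: DMSO-only negative wells, rapamycin 400 ng/mL positive wells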
# [3] = modulators of MEP2-GFP levels in yeast, confirmation, S. cerevisiae, flow cytometry GFP, cherry picks (AID 2272;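 active = GFP response above 150% of the DMSO control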;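 also: ratio of well signal to plate DMSO mean so 100% equals DMSO level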); details: S. cerevisiae MEP2-GFP strain, 3 h, at 10 µM, stronger effect = higher value
# [4] = AGP1-GFP expression modulators, hit retest, confirmation, cell-based, flow cytometry, S. cerevisiae, cherry picks (AID 2273);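 also: median GFP channel fluorescence over the whole cell population gate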; details: S. cerevisiae AGP1-GFP strain, 3 h, at 10 µM
# [5] = modulators of CIT2-GFP expression in yeast, confirmation, S. cerevisiae, GFP fusion, cherry picks, mother/daughter gates (AID 2274); details: S. cerevisiae CIT2-GFP strain, flow cytometry, 3 h, at 10 µM, stronger effect = higher value
# [6] = measured here: daughter cell gate
# [7] = measured here: mother cell gate
# [8] = measured here: daughter cell gate response
# [9] = measured here: mother cell gate response
SMILES,GFP response vs DMSO [1],"GFP response vs DMSO [1, 6]","GFP response vs DMSO [1, 7]",GFP response relative to DMSO [2],"GFP response relative to DMSO [2, 8]","GFP response relative to DMSO [2, 9]",GFP response vs DMSO [3],"GFP response, % of DMSO [4]","GFP response, % of DMSO [5]","GFP response, % of DMSO [5, 6]","GFP response, % of DMSO [5, 7]"
Cc1ccc(NC(=S)NCC23C=CC(O2)C2C(=O)N(c4ccc(C)cc4)C(=O)C23)cc1 (configuration not stated),102% (inactive),101%,102%,105% (inactive),105%,106%,104% (inactive),98.9% (inactive),100% (inactive),98.1%,101%
COCCCN(C(=O)c1ccco1)c1nc(-c2cc(OC)ccc2OC)cs1,95.8% (inactive),96.4%,94%,98.9% (inactive),96%,100%,112% (inactive),98.4% (inactive),100% (inactive),103%,99.3%
COC(=O)c1cc(NC(=O)c2c(Cl)nc3sccn23)cc(C(=O)OC)c1,97% (inactive),98.6%,96.9%,92.8% (inactive),92.8%,92.9%,102% (inactive),90% (inactive),99.7% (inactive),101%,99.7%
CCOC(=O)N/C(N)=N/c1nc2ccccc2s1,85.9% (inactive),82.1%,86.6%,120% (inactive),113%,126%,102% (inactive),95% (inactive),92.6% (inactive),86.7%,93.4%
Cc1nn(Cc2ccc(Cl)cc2)c(=O)n1N(C)c1ncc(C(F)(F)F)cc1Cl,96% (inactive),98.1%,97.2%,96.7% (inactive),97.6%,95.1%,96.2% (inactive),95.4% (inactive),99.7% (inactive),101%,98.5%
CCOc1cc(-c2nc3cc(C)ccn3c2NCC2CCCO2)ccc1O (configuration not stated),103% (inactive),105%,101%,88.2% (inactive),91.3%,87.3%,103% (inactive),97.9% (inactive),104% (inactive),108%,104%
Cn1c(=O)c(C(=O)Nc2ncccc2O)c(O)c2ccccc21,95.3% (inactive),93.9%,91.8%,100% (inactive),91.3%,90.3%,145% (inactive),99.8% (inactive),90.3% (inactive),90.5%,88.2%
CCOc1ccc(N2C(=O)C(Cl)=C(Nc3ccccc3O)C2=O)cc1,97.4% (inactive),98%,98.1%,103% (inactive),99.3%,105%,104% (inactive),96.7% (inactive),97.8% (inactive),100%,95.6%
N#C/C(=C\c1cccc(Oc2ccccc2)c1)C(=O)N1CCOCC1,97.8% (inactive),97.8%,95.1%,137% (inactive),128%,141%,98.8% (inactive),104% (inactive),90.9% (inactive),90.5%,87.8%
O=[N+]([O-])c1cc(Cl)c2cccnc2c1O,100% (inactive),94.9%,102%,174% (active),141%,181%,118% (inactive),100% (inactive),99.3% (inactive),96.4%,94.5%
CCc1nnc(NC(=O)CSc2nnc(C3CCCCC3)n2-c2cccc(Cl)c2)s1,98.2% (inactive),98.5%,98.6%,100% (inactive),99.3%,99.5%,102% (inactive),101% (inactive),101% (inactive),102%,100%
CC1CCc2c(C(=O)NCc3cccnc3)csc2C1 (configuration not stated),94.2% (inactive),94.2%,92.7%,111% (inactive),109%,113%,94.7% (inactive),95.9% (inactive),87.2% (inactive),84.8%,88.2%
CCOc1ccc(C(Nc2cccnc2)c2cc(Cl)c3cccnc3c2O)cc1 (configuration not stated),99.6% (inactive),104%,95.6%,164% (active),144%,170%,122% (inactive),93.9% (inactive),101% (inactive),108%,94.9%
C=CCn1c(=N)c(C#N)cc2c(=O)n3ccccc3nc21,98% (inactive),95.4%,93%,99.2% (inactive),99.2%,98.3%,105% (inactive),100% (inactive),101% (inactive),97.2%,87.8%
CCC(=O)Nc1cccc(C(=O)/C=C/c2ccccc2)c1,102% (inactive),102%,101%,105% (inactive),102%,106%,109% (inactive),97.3% (inactive),97.3% (inactive),95.6%,95.6%
Cc1ccc(-c2ccc(/C=N/NC(N)=S)o2)cc1,98.6% (inactive),95%,98.7%,112% (inactive),113%,115%,102% (inactive),91.9% (inactive),97.8% (inactive),94.8%,96.6%
O=C(NCc1cccnc1)c1cnc2n(c1=O)CCS2,101% (inactive),101%,101%,101% (inactive),104%,100%,99.3% (inactive),102% (inactive),98.6% (inactive),101%,99.3%
Cc1cc2ccccn2c1C(=O)c1ccc([N+](=O)[O-])o1,102% (inactive),106%,94.6%,195% (active),182%,196%,132% (inactive),109% (inactive),98.4% (inactive),106%,87.8%
COc1ccccc1N=Nc1ccc(O)c2ncccc12,104% (inactive),101%,101%,235% (active),203%,223%,132% (inactive),115% (inactive),158% (active),126%,161%
CC(OC(=O)CSc1ccc([N+](=O)[O-])cc1)C(=O)NCc1ccccc1 (configuration not stated),101% (inactive),101%,101%,99.8% (inactive),102%,100%,100% (inactive),98% (inactive),97.8% (inactive),96.5%,96.6%
O=C(CCc1nc(-c2ccccc2)no1)Nc1cc(C(F)(F)F)ccc1Cl,105% (inactive),105%,103%,91.9% (inactive),91%,92%,105% (inactive),102% (inactive),112% (inactive),108%,110%
Cn1ncc(S(=O)(=O)Cc2ccccc2)c(Cl)c1=O,94.2% (inactive),90.6%,87.7%,316% (active),160%,319%,100% (inactive),79.1% (inactive),92.6% (inactive),101%,84.3%
COc1ccc(C2N(c3ccc(Cl)cc3)N=C(C(C)=O)N(C)N2C(C)=O)cc1 (configuration not stated),100% (inactive),99.6%,100%,104% (inactive),101%,103%,101% (inactive),101% (inactive),106% (inactive),106%,106%
COCCNC(=O)c1ccccc1-c1nc(-c2ccccc2Cl)no1,98% (inactive),97.1%,98.9%,101% (inactive),99.2%,99.3%,105% (inactive),96% (inactive),105% (inactive),105%,103%
Clc1ccc(C2=NNC(=NCc3ccccc3)SC2)cc1,95.6% (inactive),94.6%,86.8%,97.9% (inactive),97.6%,98.3%,98.3% (inactive),93.9% (inactive),99.7% (inactive),101%,98.5%
COc1ccc(N2C(=O)C(Cl)=C(NCc3ccccc3)C2=O)cc1,96.5% (inactive),93%,95.9%,111% (inactive),111%,112%,99.3% (inactive),95.9% (inactive),91.7% (inactive),92.3%,90.4%
Cc1ccn2c(NC3CCCCC3)c(C(C)C)nc2c1,99.4% (inactive),99.4%,99.2%,101% (inactive),101%,100%,100% (inactive),100% (inactive),101% (inactive),103%,101%
